Measured values from PMC11842988 (Journal for Immunotherapy of Cancer, 2025).
“Also recorded” adds a separate entry of the source.

Tests used:
[1] = system: TAAp-specific CD8+ T cells, A2/DR1 mice; type: in vivo, mouse; conditions: for TAAp-specific IFN-γ response after OMP immunization: ex vivo restimulation with TAAp; for TAAp-specific response, OMP versus TAAp immunization: figure 2F
Outline: (§1)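 HLA-A2/DR1 transgenic mice primed day 0, boosted day 14, s.c., with class I peptide (5, 30 or 95 nmol) plus UCP2 helper (30–100 µg) in Montanide ISA 51 VG (50:50). Spleens taken day 21 post-prime, or day 30 in the tumour study; RBCs lysed. 2×10^5 splenocytes/well restimulated ~20 h with 10 µM peptide at 37°C. PMA/ionomycin and EZH2-B2 controls. Media background subtracted; IFN-γ spots per 10^6 T cells.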

[2] = system: splenocytes pulsed with OMPs; assay: In vivo cytotoxicity in humanized HLA-A2 mice, OMP-pulsed splenocytes; design: species or system mouse; conditions: online supplemental figure 2
Outline: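 Immunised A2/DR1 mice challenged i.v. 6 days post-boost; naïve mice received the same cells. Splenocytes from unimmunised syngeneic donors were pulsed with individual peptides (bright dye) and mixed 1:1 with unpulsed cells (dim dye). Read out 20 h later by flow cytometry. Specific lysis (%) = (% targets in naïve − % in immunised)/% in naïve × 100.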

[3] = system: OMP-/TAAp-specific CD8+ T cells in HD PBMCs; type: cell-based, human; conditions: HLA-A2+ HD PBMCs after IVS with OMPs; average unless stated
Outline: (§2)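 HLA-A*02:01 donor PBMCs pulsed 24 h with OMPs (10 µM), CD137-enriched, expanded 8 days on anti-CD3/CD28 with IL-2/7/15/21. Restimulated every 10 days with mitomycin C-treated T2 cells loaded with peptide and β2-microglobulin. Antigen-specific frequency measured by CD8 plus pMHC tetramer staining. Per-donor cross-reactivity (%) computed from the TAA-specific and OMP-specific CD8+ percentages.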

[4] = system: OMP-specific CD8+ T cells in HD PBMCs; assay: Prevalence of OMP-specific CD8+ T cells in healthy donors; type: cell-based, human
Outline: as §2

[5] = system: antigen-specific CD8+ T cells in patient PBMCs; assay: Tetramer staining of patient PBMCs after 12 days IVS with OMPs; type: cell-based, human; conditions: patients, EO2401
Outline: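 Thawed patient PBMCs (2.5–3.5×10^6/well) rested 24 h, then given the OMP pool (1 µg/mL each) on day 1. IL-2 (2 ng/mL) added from day 3, with splits and feeds; harvested day 12. Stained 30 min at RT with separate OMP and TAAp tetramer mixes (2.5 µg/mL each), or matched pairs for cross-reactivity. Then CD4/CD8/CD14/CD19 and Zombie Aqua, 20 min 4°C. ≥600,000 cells acquired; % of live CD8+.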

[6] = system: antigen-specific CD8+ T cells in patient PBMCs; assay: Tetramer staining of patient PBMCs ex vivo; type: cell-based, human
[7] = system: patient CD8+ T cells; assay: Intracellular cytokine staining; type: cell-based, human; conditions: for Cytokine levels after restimulation (ICS): post-IVS with OMPs
Outline: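 Patient PBMCs expanded 12 days in vitro with the three-peptide bacterial pool (1 µg/mL each, added day 1) in IMDM/10% human serum/β-ME. IL-2 (2 ng/mL) added on day 3 and again on days 5, 7 and 9. Cells then restimulated with the indicated peptides. Intracellular IFN-γ, TNF, IL-2, CD154 and CD107a reported as % positive T cells.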

[8] = system: OMP-loaded T2 cells; assay: Cytotoxicity of sorted TAAp-specific T cells on OMP-loaded T2 cells; type: cell-based, human; conditions: 24 h, EZH2-loaded T2 as control
Outline: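 Patient PBMCs stimulated 12 days in vitro with the three-peptide OMP pool. TAAp-tetramer+ CD8+ T cells sorted, then expanded on anti-CD3/CD28 activator with IL-2 (50 U/mL), IL-7, IL-15 and IL-21. CellTrace Violet-labelled T2 cells co-cultured with these T cells, peptide (OMP or EZH2 control) and β2-microglobulin at 37°C for 24 h in 50% RPMI/50% X-vivo 15. Media-only control. CD8 and near-IR live/dead stains; duplicates.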

[9] = system: OMP-specific CD8+ T cells, A2/DR1 mice; assay: IFN-γ ELISpot of splenocytes from immunized A2/DR1 mice, restimulation with OMP; type: in vivo, mouse; conditions: ELISpot day 30
Outline: as §1

[10] = system: SARC-A2-hCD20-GFP sarcoma cells; assay: Tumor protection model, SARC-A2-hCD20-GFP sarcoma in A2/DR1 mice; type: in vivo, mouse; conditions: OMP72 prime-boost, 0.5×10^6 SARC-A2-hCD20-GFP cells s.c., n=8 mice
Outline: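 A2/DR1 mice given the prime-boost regimen (days 0 and 14). On day 21 post-prime, 0.5×10^6 SARC-A2-hCD20-GFP or SARC-A2-GFP sarcoma cells in PBS injected s.c. in the right flank; naïve mice as controls. Tumours measured by caliper twice weekly over 30 days (mm2). Endpoint at ≥300 mm2; n=8 per group.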

[11] = system: human CD20 on SARC-A2-hCD20-GFP cells; assay: hCD20 expression of tumor cells at day 30; type: in vivo, mouse; conditions: OMP72-immunized mice still bearing tumors, day 30, n=4

Sequence: YIFEHPETA [OMP64]
- TAAp-specific IFN-γ response after OMP immunization [1]: < 2,000 SFU
- Individual OMP-specific CTL activity [2]: lower
- Cross-reactivity OMP/TAAp in healthy donor CD8+ T cells [3]: below 33%
- Prevalence of OMP-specific CD8+ T cells in HLA-A2+ PBMC samples [4]: 67%

Sequence: FMLGEFLKL [OMP17]
- TAAp-specific IFN-γ response after OMP immunization [1]: > 5,000 SFU
- TAAp-specific response, OMP versus TAAp immunization [1]: superior immunogenicity
- Cross-reactivity OMP/TAAp in healthy donor CD8+ T cells [3]: above 66%
- OMP-specific T cells also recognizing the matched TAAp [5]: 80%
- BIRC5-specific CD8+ T cells of total circulating CD8+ T cells ([6]; Patient #1): more than 20%
- Tetramer+ T cells of total circulating CD8+ T cells, week 44 ([6]; Patient #1, ex vivo, week 44): 3.27%
- Tetramer+ T cells of total circulating CD8+ T cells, week 88 ([6]; Patient #1, ex vivo, week 88): 17.4%
- Tetramer+ T cells of total circulating CD8+ T cells, week 100 ([6]; Patient #1, ex vivo, week 100, listed as EO2317): 32%
- Simultaneous cytokine production on restimulation (polyfunctionality) ([7]; Patient #1, weeks 88 and 100): IFN-γ, TNF-α and CD107a simultaneously
- Cytokine levels after restimulation (ICS) [7]: stronger cytokine levels
- Killing of OMP-loaded T2 cells by corresponding TAAp-tetramer+ T cells [8]: specifically killed

Sequence: FLAFVPLQL [OMP65]
- TAAp-specific IFN-γ response after OMP immunization [1]: > 5,000 SFU
- TAAp-specific response, OMP versus TAAp immunization [1]: superior immunogenicity

Sequence: SLPDRILTV [OMP11]
- Cross-reactivity OMP/TAAp in healthy donor CD8+ T cells [3]: below 33%

Sequence: AMNSLSLYI [OMP72]
- OMP72-specific IFN-γ-producing cells in responsive versus non-responsive mice [9]: comparable levels
- Individual OMP-specific CTL activity [2]: negligible
- Tumor protection after immunization [10]: half of the A2/DR1 mice; also recorded: could induce protection against CD20-expressing tumor cells
- Tumor cells with loss of CD20 surface expression in non-controlled tumors [11]: 99%

Sequence: LLFGAPALL [BAFF-R77-85, reference compound]
- TAAp-specific response, OMP versus TAAp immunization [1]: weaker when mice were immunized with TAAps than with their mimic OMPs

Sequence: ALNPELLAL [OMP12]
- TAAp-specific response, OMP versus TAAp immunization [1]: superior immunogenicity
- Cross-reactivity OMP/TAAp in healthy donor CD8+ T cells [3]: above 66%

Sequence: LMFGAPALV [OMP66]
- TAAp-specific IFN-γ response after OMP immunization [1]: > 5,000 SFU
- TAAp-specific response, OMP versus TAAp immunization [1]: superior immunogenicity

Sequence: LMDLSTTEV [OMP18]
- TAAp-specific IFN-γ response after OMP immunization [1]: < 2,000 SFU
- Cross-reactivity OMP/TAAp in healthy donor CD8+ T cells [3]: below 33%
- OMP-specific T cells also recognizing the matched TAAp [5]: around 20%
- Cytokine levels after restimulation (ICS) [7]: stronger cytokine levels
- Killing of OMP-loaded T2 cells by corresponding TAAp-tetramer+ T cells [8]: specifically killed

Sequence: FLPFGFILPV [OMP16]
- TAAp-specific IFN-γ response after OMP immunization [1]: < 2,000 SFU
- TAAp-specific response, OMP versus TAAp immunization [1]: superior immunogenicity
- OMP-specific T cells also recognizing the matched TAAp [5]: 1%
- Cytokine levels after restimulation (ICS) [7]: stronger cytokine levels
- Killing of OMP-loaded T2 cells by corresponding TAAp-tetramer+ T cells [8]: specifically killed

Sequence: FLYDVRTYL [OMP10]
- Cross-reactivity OMP/TAAp in healthy donor CD8+ T cells [3]: below 33%
